ChEMBL document CHEMBL3098102, “1,2,3-Triazole-derived naphthalimides as a novel type of potential antimicrobial agents: synthesis, antimicrobial activity, interaction with calf thymus DNA and human serum albumin” (Bioorg Med Chem Lett, 2014)
Values after ≈ are worked out from the molar mass of the structure shown.

Key:
Assay type in all cases: functional
Shigella dysenteriae = test: Antimicrobial activity against Shigella dysenteriae after 24 hrs by two-fold serial dilution method
Pseudomonas aeruginosa = test: Antimicrobial activity against Pseudomonas aeruginosa after 24 hrs by two-fold serial dilution method
In short: (§1)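 MIC read by broth microdilution in microdilution plates.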

[1] = Antimicrobial activity against Bacillus proteus after 24 hrs by two-fold serial dilution method; in short: as §1
Bacillus subtilis = test: Antimicrobial activity against Bacillus subtilis after 24 hrs by two-fold serial dilution method; in short: as §1
Saccharomyces cerevisiae = test: Antimicrobial activity against Saccharomyces cerevisiae by two-fold serial dilution method; in short: as §1
Aspergillus flavus = test: Antimicrobial activity against Aspergillus flavus after 24 hrs by two-fold serial dilution method; in short: as §1
Candida albicans = test: Antimicrobial activity against Candida albicans after 24 hrs by two-fold serial dilution method; in short: as §1
Escherichia coli [2] = test: Antimicrobial activity against Escherichia coli DH52 after 24 hrs by two-fold serial dilution method; details: DH52, 24 h
Micrococcus luteus = test: Antimicrobial activity against Micrococcus luteus ATCC 4698 after 24 hrs by two-fold serial dilution method; details: ATCC 4698, 24 h
Staphylococcus aureus [3] = test: Antimicrobial activity against methicillin-resistant Staphylococcus aureus N315 after 24 hrs by two-fold serial dilution method; details: N315, 24 h
Staphylococcus aureus [4] = test: Antimicrobial activity against Staphylococcus aureus ATCC 25923 after 24 hrs by two-fold serial dilution method; details: ATCC 25923, 24 h
Escherichia coli [5] = test: Ratio of chloromycin MIC to compound MIC for Escherichia coli DH52 after 24 hrs by two-fold serial dilution method

SMILES | MIC (Shigella dysenteriae) [µg/mL] | MIC (Pseudomonas aeruginosa) [µg/mL] | MIC [1] [µg/mL] | MIC (Bacillus subtilis) [µg/mL] | MIC (Saccharomyces cerevisiae) [µg/mL] | MIC (Aspergillus flavus) [µg/mL] | MIC (Candida albicans) [µg/mL] | MIC (Escherichia coli [2]) [µg/mL] | MIC (Micrococcus luteus) [µg/mL] | MIC (Staphylococcus aureus [3]) [µg/mL] | MIC (Staphylococcus aureus [4]) [µg/mL] | Ratio (Escherichia coli [5])
O=C(N[C@H](CO)[C@H](O)c1ccc([N+](=O)[O-])cc1)C(Cl)Cl [CHLORAMPHENICOL] | 32 (≈ 99 µM) | 4 (≈ 12.4 µM) | 32 (≈ 99 µM) | 32 (≈ 99 µM) |  |  |  |  |  |  |  | 
Cl.Cl.O=C1c2cccc3c(Br)ccc(c23)C(=O)N1N(Cc1cn(Cc2cccc(F)c2)nn1)Cc1cn(Cc2cccc(F)c2)nn1 | > 512 | > 512 | > 512 | > 512 | > 512 | 32 | > 512 | 16 | 256 | > 512 | > 512 | 
Cl.Cl.O=C1c2cccc3c(Br)ccc(c23)C(=O)N1N(Cc1cn(Cc2ccc(F)cc2F)nn1)Cc1cn(Cc2ccc(F)cc2F)nn1 | > 512 | > 512 | > 512 | 128 | > 512 | > 512 | 512 | 32 | 512 | > 512 | > 512 | 
O=C1c2cccc3c(Br)ccc(c23)C(=O)N1N(Cc1cn(Cc2cccc(Cl)c2)nn1)Cc1cn(Cc2cccc(Cl)c2)nn1 | > 512 | 64 (≈ 91.1 µM) | > 512 | 256 (≈ 364 µM) | 64 (≈ 91.1 µM) | > 512 | 64 (≈ 91.1 µM) | 2 (≈ 2.85 µM) | > 512 | > 512 | 256 (≈ 364 µM) | 2
O=C1c2cccc3c(Br)ccc(c23)C(=O)N1N(Cc1cn(Cc2ccc(F)cc2F)nn1)Cc1cn(Cc2ccc(F)cc2F)nn1 | > 512 | > 512 | > 512 | 256 (≈ 363 µM) | > 512 | > 512 | > 512 | 64 (≈ 90.7 µM) | 512 (≈ 726 µM) | > 512 | > 512 | 
CCCCCCn1cc(CN(Cc2cn(CCCCCC)nn2)N2C(=O)c3cccc4c(Br)ccc(c34)C2=O)nn1.Cl.Cl | > 512 | 512 | > 512 | > 512 | > 512 | 32 | > 512 | 512 | 512 | > 512 | > 512 | 
O=C1c2cccc3c(Br)ccc(c23)C(=O)N1N(Cc1cn(Cc2ccccc2F)nn1)Cc1cn(Cc2ccccc2F)nn1 | > 512 | > 512 | > 512 | > 512 | > 512 | 64 (≈ 95.6 µM) | > 512 | 32 (≈ 47.8 µM) | 256 (≈ 382 µM) | > 512 | > 512 | 
O=C1c2cccc3c(Br)ccc(c23)C(=O)N1N(Cc1cn(Cc2cccc(F)c2)nn1)Cc1cn(Cc2cccc(F)c2)nn1 | > 512 | > 512 | > 512 | > 512 | > 512 | 32 (≈ 47.8 µM) | > 512 | 16 (≈ 23.9 µM) | 256 (≈ 382 µM) | > 512 | > 512 | 
Cl.Cl.Cl.Cl.O=C1c2cccc3c(Br)ccc(c23)C(=O)N1N(Cc1cn(Cc2ccc(Cl)cc2)nn1)Cc1cn(Cc2ccc(Cl)cc2)nn1 | 256 | 512 | > 512 | 256 | > 512 | 256 | > 512 | 2 | 32 | 512 | 256 | 2
CCCCCCn1cc(CN(Cc2cn(CCCCCC)nn2)N2C(=O)c3cccc4c(Br)ccc(c34)C2=O)nn1 | > 512 | 512 (≈ 824 µM) | > 512 | > 512 | > 512 | 64 (≈ 103 µM) | > 512 | 512 (≈ 824 µM) | > 512 | > 512 | > 512 | 
Cl.Cl.Cl.Cl.O=C1c2cccc3c(Br)ccc(c23)C(=O)N1N(Cc1cn(Cc2cccc(Cl)c2)nn1)Cc1cn(Cc2cccc(Cl)c2)nn1 | 512 | 64 | 512 | 256 | 64 | > 512 | 16 | 2 | > 512 | 256 | 256 | 2
Cl.Cl.O=C1c2cccc3c(Br)ccc(c23)C(=O)N1N(Cc1cn(Cc2ccccc2F)nn1)Cc1cn(Cc2ccccc2F)nn1 | > 512 | > 512 | > 512 | > 512 | > 512 | 64 | > 512 | 16 | 256 | > 512 | > 512 | 
CCCCn1cc(CN(Cc2cn(CCCC)nn2)N2C(=O)c3cccc4c(Br)ccc(c34)C2=O)nn1 | > 512 | > 512 | > 512 | > 512 | > 512 | 64 (≈ 113 µM) | > 512 | > 512 | > 512 | > 512 | > 512 | 
O=C1c2cccc3c(Br)ccc(c23)C(=O)N1N(Cc1cn(Cc2ccc(Cl)cc2)nn1)Cc1cn(Cc2ccc(Cl)cc2)nn1 | 256 (≈ 364 µM) | 512 (≈ 729 µM) | > 512 | 256 (≈ 364 µM) | > 512 | > 512 | > 512 | 2 (≈ 2.85 µM) | 64 (≈ 91.1 µM) | > 512 | > 512 | 2
Cl.Cl.Cl.Cl.O=C1c2cccc3c(Br)ccc(c23)C(=O)N1N(Cc1cn(Cc2ccccc2Cl)nn1)Cc1cn(Cc2ccccc2Cl)nn1 | > 512 | > 512 | > 512 | > 512 | > 512 | > 512 | 64 | 4 | 128 | 512 | > 512 | 2
O=C1c2cccc3c(Br)ccc(c23)C(=O)N1N(Cc1cn(Cc2ccc(F)cc2)nn1)Cc1cn(Cc2ccc(F)cc2)nn1 | > 512 | > 512 | > 512 | > 512 | > 512 | > 512 | > 512 | 32 (≈ 47.8 µM) | 512 (≈ 765 µM) | > 512 | > 512 | 
CCCCn1cc(CN(Cc2cn(CCCC)nn2)N2C(=O)c3cccc4c(Br)ccc(c34)C2=O)nn1.Cl.Cl | > 512 | > 512 | > 512 | 512 | > 512 | 64 | > 512 | > 512 | > 512 | > 512 | > 512 | 
CCn1cc(C(=O)O)c(=O)c2cc(F)c(N3CCNCC3)cc21 [NORFLOXACIN] | 2 (≈ 6.26 µM) | 1 (≈ 3.13 µM) | 2 (≈ 6.26 µM) | 2 (≈ 6.26 µM) |  |  |  | 2 (≈ 6.26 µM) | 1 (≈ 3.13 µM) | 1 (≈ 3.13 µM) | 4 (≈ 12.5 µM) | 
OC(Cn1cncn1)(Cn1cncn1)c1ccc(F)cc1F [FLUCONAZOLE] |  |  |  |  | 4 (≈ 13.1 µM) | 256 (≈ 836 µM) | 2 (≈ 6.53 µM) |  |  |  |  | 
O=C1c2cccc3c(Br)ccc(c23)C(=O)N1N(Cc1cn(Cc2ccc([N+](=O)[O-])cc2)nn1)Cc1cn(Cc2ccc([N+](=O)[O-])cc2)nn1 | > 512 | > 512 | > 512 | 256 (≈ 354 µM) | > 512 | > 512 | > 512 | 256 (≈ 354 µM) | 512 (≈ 708 µM) | > 512 | > 512 | 
Cl.Cl.Cl.Cl.Cl.Cl.O=C1c2cccc3c(Br)ccc(c23)C(=O)N1N(Cc1cn(Cc2ccc(Cl)c(Cl)c2)nn1)Cc1cn(Cc2ccc(Cl)c(Cl)c2)nn1 | > 512 | 256 | 256 | 512 | 32 | > 512 | 256 | 0.5 | 512 | 256 | 256 | 2
Cl.Cl.Cl.Cl.Cl.Cl.O=C1c2cccc3c(Br)ccc(c23)C(=O)N1N(Cc1cn(Cc2ccc(Cl)cc2Cl)nn1)Cc1cn(Cc2ccc(Cl)cc2Cl)nn1 | > 512 | > 512 | > 512 | > 512 | > 512 | 32 | > 512 | 4 | 256 | > 512 | > 512 | 2
O=C1c2cccc3c(Br)ccc(c23)C(=O)N1N(Cc1cn(Cc2ccc(Cl)cc2Cl)nn1)Cc1cn(Cc2ccc(Cl)cc2Cl)nn1 | > 512 | > 512 | > 512 | > 512 | > 512 | 32 (≈ 41.5 µM) | > 512 | 8 (≈ 10.4 µM) | 256 (≈ 332 µM) | > 512 | > 512 | 2
Cl.Cl.O=C1c2cccc3c(Br)ccc(c23)C(=O)N1N(Cc1cn(Cc2ccc(F)cc2)nn1)Cc1cn(Cc2ccc(F)cc2)nn1 | > 512 | > 512 | 512 | > 512 | > 512 | 512 | > 512 | 32 | 512 | > 512 | > 512 | 
O=C1c2cccc3c(Br)ccc(c23)C(=O)N1N(Cc1cn(Cc2ccc(Cl)c(Cl)c2)nn1)Cc1cn(Cc2ccc(Cl)c(Cl)c2)nn1 | > 512 | 256 (≈ 332 µM) | 512 (≈ 664 µM) | > 512 | 64 (≈ 83 µM) | > 512 | 256 (≈ 332 µM) | 1 (≈ 1.3 µM) | > 512 | > 512 | > 512 | 2
